Tests used:
Format in all cases: functional
Aphis fabae [1] = test: Insecticidal activity against Aphis fabae (black bean aphid) apterous third-instar nymphae in tender soybean shoots assessed as inhibition activity at 100 mg/L after 72 hr
Procedure, shortened: (§1)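 Test solutions were made in N,N-dimethylformamide and diluted to working concentration with distilled water containing TW-80 (0.1 mL L⁻¹). Aphids were dipped following a slightly modified FAO dip test. Assessment was made 72 h after treatment. Each treatment was run three times, and control groups were given water only. Deviation of values was 5%.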

Aphis fabae [2] = test: Insecticidal activity against Aphis fabae (black bean aphid) apterous third-instar nymphae in tender soybean shoots assessed as inhibition activity at 10 mg/L after 72 hr; procedure, shortened: as §1
Tetranychus cinnabarinus [3] = test: Larvicidal activity against Tetranychus cinnabarinus (carmine spider mite) fifty third-instar mite larvae assessed as inhibition activity at 100 mg/L after 72 hr
Procedure, shortened: (§2)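 Test solutions were made in N,N-dimethylformamide and diluted with distilled water containing TW-80 (0.1 mL L⁻¹). Fifty third-instar larvae were dipped in the dilution for 5 s, and excess liquid was removed. Larvae were then held in an air-conditioned room, and mortality was scored at 72 h. Tests were run in triplicate, and controls were treated with water only.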

Tetranychus cinnabarinus [4] = test: Larvicidal activity against Tetranychus cinnabarinus ( carmine spider mite ) fifty third-instar mite larvae assessed as inhibition activity at 10 mg/L after 72 hr; procedure, shortened: as §2

Cc1ccc(C)c(C2=C(OC(=O)Cc3ccccc3)C3(CCC(=O)CC3)NC2=O)c1
inhibition at 100 µg/mL (Aphis fabae [1]): 95.6%
inhibition at 10 µg/mL (Aphis fabae [2]): 62.8%
inhibition at 100 µg/mL (Tetranychus cinnabarinus [3]): 66.8%
inhibition at 10 µg/mL (Tetranychus cinnabarinus [4]): 38.9%

Cc1ccc(C)c(C2=C(OC(=O)c3ccc(Cl)cc3)C3(CCC(=O)CC3)NC2=O)c1
inhibition at 100 µg/mL (Aphis fabae [1]): 68.2%
inhibition at 10 µg/mL (Aphis fabae [2]): 10.8%
inhibition at 100 µg/mL (Tetranychus cinnabarinus [3]): 42.9%
inhibition at 10 µg/mL (Tetranychus cinnabarinus [4]): 9.23%

Cc1ccc(C)c(CC(=O)OC2=C(c3cc(C)ccc3C)C(=O)NC23CCC(=O)CC3)c1
inhibition at 100 µg/mL (Aphis fabae [1]): 76.2%
inhibition at 10 µg/mL (Aphis fabae [2]): 37.3%
inhibition at 100 µg/mL (Tetranychus cinnabarinus [3]): 61.6%
inhibition at 10 µg/mL (Tetranychus cinnabarinus [4]): 24.6%

Cc1ccc(C)c(C2=C(OC(=O)CC(C)(C)C)C3(CCC(=O)CC3)NC2=O)c1
inhibition at 100 µg/mL (Aphis fabae [1]): 62.1%
inhibition at 10 µg/mL (Aphis fabae [2]): 21.6%
inhibition at 100 µg/mL (Tetranychus cinnabarinus [3]): 26.1%
inhibition at 10 µg/mL (Tetranychus cinnabarinus [4]): 8.76%

Cc1ccc(CC(=O)OC2=C(c3cc(C)ccc3C)C(=O)NC23CCC(=O)CC3)cc1
inhibition at 100 µg/mL (Aphis fabae [1]): 73.5%
inhibition at 10 µg/mL (Aphis fabae [2]): 48.4%
inhibition at 100 µg/mL (Tetranychus cinnabarinus [3]): 70.8%
inhibition at 10 µg/mL (Tetranychus cinnabarinus [4]): 21.8%

Cc1ccc(C)c(C2=C(OC(=O)Cc3ccc(C(F)(F)F)cc3)C3(CCC(=O)CC3)NC2=O)c1
inhibition at 100 µg/mL (Aphis fabae [1]): 98.6%
inhibition at 10 µg/mL (Aphis fabae [2]): 60%
inhibition at 100 µg/mL (Tetranychus cinnabarinus [3]): 85.3%
inhibition at 10 µg/mL (Tetranychus cinnabarinus [4]): 49%

Cc1ccc(C)c(C2=C(OC(=O)Cc3ccc(Cl)cc3Cl)C3(CCC(=O)CC3)NC2=O)c1
inhibition at 100 µg/mL (Aphis fabae [1]): 85.6%
inhibition at 10 µg/mL (Aphis fabae [2]): 26.9%
inhibition at 100 µg/mL (Tetranychus cinnabarinus [3]): 75.9%
inhibition at 10 µg/mL (Tetranychus cinnabarinus [4]): 31.2%

CCOC(=O)OC1=C(c2cc(C)ccc2C)C(=O)NC12CCC(=O)CC2
inhibition at 100 µg/mL (Aphis fabae [1]): 93.5%
inhibition at 10 µg/mL (Aphis fabae [2]): 45.9%
inhibition at 100 µg/mL (Tetranychus cinnabarinus [3]): 62.3%
inhibition at 10 µg/mL (Tetranychus cinnabarinus [4]): 30.4%

C/C=C/C(=O)OC1=C(c2cc(C)ccc2C)C(=O)NC12CCC(=O)CC2
inhibition at 100 µg/mL (Aphis fabae [1]): 85.6%
inhibition at 10 µg/mL (Aphis fabae [2]): 34.9%
inhibition at 100 µg/mL (Tetranychus cinnabarinus [3]): 58.2%
inhibition at 10 µg/mL (Tetranychus cinnabarinus [4]): 23.4%

Cc1ccc(C)c(C2=C(OC(=O)Cc3ccc([N+](=O)[O-])cc3)C3(CCC(=O)CC3)NC2=O)c1
inhibition at 100 µg/mL (Aphis fabae [1]): 92.2%
inhibition at 10 µg/mL (Aphis fabae [2]): 32.3%
inhibition at 100 µg/mL (Tetranychus cinnabarinus [3]): 73.8%
inhibition at 10 µg/mL (Tetranychus cinnabarinus [4]): 16.3%

Cc1ccc(C)c(C2=C(OC(=O)Cc3ccc(Cl)c(Cl)c3)C3(CCC(=O)CC3)NC2=O)c1
inhibition at 100 µg/mL (Aphis fabae [1]): 97.3%
inhibition at 10 µg/mL (Aphis fabae [2]): 49.3%
inhibition at 100 µg/mL (Tetranychus cinnabarinus [3]): 71.7%
inhibition at 10 µg/mL (Tetranychus cinnabarinus [4]): 28.9%

Cc1ccc(C)c(C2=C(OC(=O)c3ccccc3C)C3(CCC(=O)CC3)NC2=O)c1
inhibition at 100 µg/mL (Aphis fabae [1]): 25.5%
inhibition at 10 µg/mL (Aphis fabae [2]): 6.27%
inhibition at 100 µg/mL (Tetranychus cinnabarinus [3]): 59.4%
inhibition at 10 µg/mL (Tetranychus cinnabarinus [4]): 17.3%

Cc1ccc(C)c(C2=C(OC(=O)Cc3ccc(Cl)cc3)C3(CCC(=O)CC3)NC2=O)c1
inhibition at 100 µg/mL (Aphis fabae [1]): 89.8%
inhibition at 10 µg/mL (Aphis fabae [2]): 47.3%
inhibition at 100 µg/mL (Tetranychus cinnabarinus [3]): 58%
inhibition at 10 µg/mL (Tetranychus cinnabarinus [4]): 17.8%

Cc1ccc(C)c(C2=C(OC(=O)Cc3ccccc3Cl)C3(CCC(=O)CC3)NC2=O)c1
inhibition at 100 µg/mL (Aphis fabae [1]): 96.5%
inhibition at 10 µg/mL (Aphis fabae [2]): 59.2%
inhibition at 100 µg/mL (Tetranychus cinnabarinus [3]): 53.5%
inhibition at 10 µg/mL (Tetranychus cinnabarinus [4]): 28.3%

Cc1ccc(C)c(C2=C(OC(=O)Cc3ccc(F)cc3)C3(CCC(=O)CC3)NC2=O)c1
inhibition at 100 µg/mL (Aphis fabae [1]): 93.7%
inhibition at 10 µg/mL (Aphis fabae [2]): 69.3%
inhibition at 100 µg/mL (Tetranychus cinnabarinus [3]): 49%
inhibition at 10 µg/mL (Tetranychus cinnabarinus [4]): 29.9%

COc1ccc(CC(=O)OC2=C(c3cc(C)ccc3C)C(=O)NC23CCC(=O)CC3)cc1
inhibition at 100 µg/mL (Aphis fabae [1]): 92.1%
inhibition at 10 µg/mL (Aphis fabae [2]): 87.3%
inhibition at 100 µg/mL (Tetranychus cinnabarinus [3]): 80.5%
inhibition at 10 µg/mL (Tetranychus cinnabarinus [4]): 24.4%

CCOC(=O)OC1=C(c2cc(C)ccc2C)C(=O)N[C@]12CC[C@@H](OC)CC2 [SPIROTETRAMAT]
inhibition at 100 µg/mL (Aphis fabae [1]): 100%
inhibition at 10 µg/mL (Aphis fabae [2]): 96.8%
inhibition at 100 µg/mL (Tetranychus cinnabarinus [3]): 75%
inhibition at 10 µg/mL (Tetranychus cinnabarinus [4]): 26.3%

Cc1ccc(C)c(C2=C(OC(=O)c3ccccc3)C3(CCC(=O)CC3)NC2=O)c1
inhibition at 100 µg/mL (Aphis fabae [1]): 91.8%
inhibition at 10 µg/mL (Aphis fabae [2]): 29.3%
inhibition at 100 µg/mL (Tetranychus cinnabarinus [3]): 49.8%
inhibition at 10 µg/mL (Tetranychus cinnabarinus [4]): 18.2%

Cc1cc(C)c(C2=C(OC(=O)CC(C)(C)C)C3(CCCC3)OC2=O)c(C)c1 [SPIROMESIFEN]
inhibition at 100 µg/mL (Aphis fabae [1]): 62.5%
inhibition at 10 µg/mL (Aphis fabae [2]): 14.3%
inhibition at 100 µg/mL (Tetranychus cinnabarinus [3]): 80.2%
inhibition at 10 µg/mL (Tetranychus cinnabarinus [4]): 42.1%

CCCC(=O)OC1=C(c2cc(C)ccc2C)C(=O)NC12CCC(=O)CC2
inhibition at 100 µg/mL (Aphis fabae [1]): 98.7%
inhibition at 10 µg/mL (Aphis fabae [2]): 37.3%
inhibition at 100 µg/mL (Tetranychus cinnabarinus [3]): 54.7%
inhibition at 10 µg/mL (Tetranychus cinnabarinus [4]): 19.7%

CCC(C)(C)C(=O)OC1=C(c2ccc(Cl)cc2Cl)C(=O)OC12CCCCC2 [SPIRODICLOFEN]
inhibition at 100 µg/mL (Aphis fabae [1]): 60.3%
inhibition at 10 µg/mL (Aphis fabae [2]): 19.4%
inhibition at 100 µg/mL (Tetranychus cinnabarinus [3]): 70.6%
inhibition at 10 µg/mL (Tetranychus cinnabarinus [4]): 36.7%

Cc1cc(C)c(CC(=O)OC2=C(c3cc(C)ccc3C)C(=O)NC23CCC(=O)CC3)c(C)c1
inhibition at 100 µg/mL (Aphis fabae [1]): 69.2%
inhibition at 10 µg/mL (Aphis fabae [2]): 25.2%
inhibition at 100 µg/mL (Tetranychus cinnabarinus [3]): 39.4%
inhibition at 10 µg/mL (Tetranychus cinnabarinus [4]): 12.1%

Cc1ccc(C)c(C2=C(OC(=O)Cc3cccc(Cl)c3)C3(CCC(=O)CC3)NC2=O)c1
inhibition at 100 µg/mL (Aphis fabae [1]): 44.6%
inhibition at 10 µg/mL (Aphis fabae [2]): 13.6%
inhibition at 100 µg/mL (Tetranychus cinnabarinus [3]): 24.7%
inhibition at 10 µg/mL (Tetranychus cinnabarinus [4]): 3.23%

Cc1ccc(C)c(C2=C(OC(=O)Cc3ccc(Br)cc3)C3(CCC(=O)CC3)NC2=O)c1
inhibition at 100 µg/mL (Aphis fabae [1]): 47.8%
inhibition at 10 µg/mL (Aphis fabae [2]): 9.78%
inhibition at 100 µg/mL (Tetranychus cinnabarinus [3]): 32.5%
inhibition at 10 µg/mL (Tetranychus cinnabarinus [4]): 5.25%
